Consider 12 molecules from ChEMBL document CHEMBL2163305, “Nanomolar potency and metabolically stable inhibitors of kidney urea transporter UT-B” (J Med Chem, 2012).

Data set [1] can be described thus: Metabolic stability in rat liver microsomes assessed as compound remaining at 5 uM after 30 mins. The data set is classed as ADME, Microsome. The conditions noted are these: read-out: Stability. Background: Liver microsomes are vesicles of endoplasmic reticulum, rich in cytochrome P450 enzymes.
Another data set deals with Blood. The data set can be described thus: Drug uptake in mouse blood at 200 ug, ip at 6 hrs. The data set is classed as ADME, organism-based. The conditions noted are these: in vivo. The essentials:
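Mice (8–10 weeks, 25–35 g) received 200 μg of each of two inhibitors together by ip injection in DMSO/Tween-80/PEG400 formulation. Blood taken at 6 h, diluted with equal volume of water, extracted with ethyl acetate, LC/MS against standards. SE, 3 mice.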

A short description of data set [2]: Half life in rat liver microsomes at 5 uM. It counts as ADME, Microsome.
Another data set has as its system Kidney. The data set is described as follows: Drug uptake in mouse kidney at 400 ug, ip administered as bolus dose. The conditions noted are these: in vivo, read-out: Drug uptake. The data set is classed as ADME, organism-based.
The test system of a further data set is Mus musculus. The data set is described as follows: Antidiuretic activity in mouse assessed as reduction in urine osmolality at 400 ug, ip administered 1 hr followed by dDAVP administration (reference value: >3 Osm/kg). It counts as functional.
The nature of data set [3]: Drug excretion in mouse urine at 400 ug, ip administered as bolus dose. It counts as ADME, organism-based. The conditions noted are these: in vivo.
The species named for a further data set is Homo sapiens. The data set is described as follows: Inhibition of UT-B-mediated urea transport in human erythrocytes incubated for 10 mins prior to urea addition by Stopped-flow light scattering assay. It counts as cell-based. Put shortly:
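Human venous blood in heparin, kept at 4 °C and used within 48 h, diluted in PBS to ~0.5% hematocrit. Inhibitor for 10 min, then mixed 1:1 in stopped-flow to impose a 100 mM inward urea gradient. Cell swelling followed as 90° scattered light at 530 nm. Urea permeability and % inhibition computed.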

For `CC(C)c1ccc(S(=O)(=O)c2nnn3c2nc(NCc2ccco2)c2sccc23)cc1`, in data set [1], the remaining at 0.5 h, 5 µM was greater than 99%. Regarding `CCc1ccc(S(=O)(=O)c2nnn3c2nc(NCc2cccs2)c2sccc23)cc1`, in the data set with Blood, the Drug uptake entry is listed as “Active”. Moreover, in data set [1], the remaining at 0.5 h, 5 µM was less than 5%. For the same molecule, the half-life (commonly the time needed for the level to fall by half in the phase considered) at 5 µM in data set [2] stood at 0.0467 h. For the molecule `O=S(=O)(c1ccc(F)cc1)c1nnn2c1nc(NCc1cccs1)c1sccc12`, the remaining at 0.5 h, 5 µM in data set [1] came out at 27%.

As for `O=S(=O)(c1cccs1)c1nnn2c1nc(NCc1cccs1)c1sccc12`, the remaining at 0.5 h, 5 µM in data set [1] is less than 5%. Still for that read-out and setting: in the case of `COc1ccc(CNc2nc3c(S(=O)(=O)c4ccc(C(C)C)cc4)nnn3c3ccsc23)cc1` it was 7%.

As for `COc1ccc(S(=O)(=O)c2nnn3c2nc(NCc2cccs2)c2sccc23)cc1`, the remaining at 0.5 h, 5 µM in data set [1] is 6%. For the molecule `CC(C)c1ccc(S(=O)(=O)c2nnn3c2nc(NCc2cccc4ccccc24)c2sccc23)cc1`, the remaining at 0.5 h, 5 µM in data set [1] was 45%.

As for `O=S(=O)(c1ccc(C(F)(F)F)cc1)c1nnn2c1nc(NCc1cccs1)c1sccc12`, the remaining at 0.5 h, 5 µM in data set [1] is 99%. Take `CC(C)c1ccc(S(=O)(=O)c2nnn3c2nc(NCc2cccs2)c2sccc23)cc1`: the remaining at 0.5 h, 5 µM in data set [1] was less than 5%. Same read-out and setting: the figure for `O=S(=O)(c1ccc(OC(F)(F)F)cc1)c1nnn2c1nc(NCc1cccs1)c1sccc12` is 95%. Turning to `CC(F)(F)c1ccc(S(=O)(=O)c2nnn3c2nc(NCc2cccs2)c2sccc23)cc1`, in the data set on Blood, the Drug uptake entry is “Active”. Also, the remaining at 0.5 h, 5 µM in data set [1] worked out at 96%. In the data set on Kidney, the concentration was greater than 1000 nM. Also, in the data set with Mus musculus, the Activity stood at 0.5 Osm/kg. In data set [3], this molecule yielded a Drug excretion greater than 1 µM. In addition, in the data set filed under Homo sapiens, the inhibition result is “Dose-dependent effect”. The molecule further came in with a half-life at 5 µM in data set [2] of 2 h.

For the molecule `O=S(=O)(c1ccc(Br)cc1)c1nnn2c1nc(NCc1cccs1)c1sccc12`, in data set [1], the remaining at 0.5 h, 5 µM was determined as 60%.
